From ChEMBL document CHEMBL1139389, “Discovery of the Poly(ADP-ribose) polymerase (PARP) inhibitor 2-[(R)-2-methylpyrrolidin-2-yl]-1H-benzimidazole-4-carboxamide (ABT-888) for the treatment of cancer” (J Med Chem, 2009)

Columns and labels:
[1] = AUC in CD1 mouse at 10 mg/kg, po; format: ADME, organism-based; parameters: dose 10 mg/kg, route oral; settings: plasma
Outline: (§1)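 Mouse PK: oral dose 10 mg/kg in 2.5% EtOH, 1 drop Tween-80, 25% PEG400 in PBS; iv dose 3 mg/kg in 2.5% EtOH, 5% DMSO, 1 drop Tween-80, 25% PEG400 in PBS. Oral bioavailability, iv half-life, oral AUC and Cmax derived from plasma profiles.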

[2] = Half life in CD1 mouse at 3 mg/kg, iv; format: ADME, organism-based; parameters: dose 3 mg/kg, route intravenous; settings: in vivo; outline: as §1
[3] = Cmax in CD1 mouse at 10 mg/kg, po; format: ADME, organism-based; parameters: dose 10 mg/kg, route oral; settings: in vivo; outline: as §1
[4] = Oral bioavailability in CD1 mouse at 10 mg/kg; format: ADME, organism-based; settings: in vivo; outline: as §1
[5] = target: Poly [ADP-ribose] polymerase 2 (Homo sapiens, UniProt Q9UGN5); experiment: Inhibition of human recombinant PARP2
Sequence of Poly [ADP-ribose] polymerase 2 (Q9UGN5 whole entry): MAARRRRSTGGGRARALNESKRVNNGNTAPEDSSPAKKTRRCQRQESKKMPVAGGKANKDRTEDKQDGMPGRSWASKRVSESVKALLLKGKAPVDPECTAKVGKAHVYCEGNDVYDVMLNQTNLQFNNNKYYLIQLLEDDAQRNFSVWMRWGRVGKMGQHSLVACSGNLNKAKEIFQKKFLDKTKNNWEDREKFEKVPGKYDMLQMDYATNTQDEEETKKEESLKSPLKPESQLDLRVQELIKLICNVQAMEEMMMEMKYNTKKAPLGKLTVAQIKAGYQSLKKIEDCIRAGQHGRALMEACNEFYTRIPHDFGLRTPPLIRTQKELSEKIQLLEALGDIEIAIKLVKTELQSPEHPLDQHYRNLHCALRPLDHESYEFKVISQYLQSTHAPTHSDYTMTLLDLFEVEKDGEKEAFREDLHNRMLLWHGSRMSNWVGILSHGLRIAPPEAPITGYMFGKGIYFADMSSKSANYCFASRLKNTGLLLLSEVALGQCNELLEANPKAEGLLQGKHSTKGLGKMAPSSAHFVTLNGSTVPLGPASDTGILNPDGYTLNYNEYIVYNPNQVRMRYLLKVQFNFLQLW

AUC [1]	half-life [2]	Cmax [3]	bioavailability [4]	Ki [5]	SMILES
400 ng·h/mL	1.2 h	100 ng/mL	20%	2 nM	CC1(c2nc3c(C(N)=O)cccc3[nH]2)CCNCC1
1500 ng·h/mL	1.5 h	500 ng/mL	93%	–	CC1(c2nc3c(C(N)=O)cccc3[nH]2)CCCCN1 (stereo not drawn)
1000 ng·h/mL	1.4 h	500 ng/mL	100%	–	CC(C)N1CCC(C)(c2nc3c(C(N)=O)cccc3[nH]2)C1 (stereo not drawn)
